Compound activity: PubChem BioAssay, several laboratories
Hits are enriched below; roughly 3.8% of the tested compounds scored in any of these assays.
MrgX1 antag – antagonists of human MrgX1 receptor, primary screen, HEK293 cells, Fluo-4 calcium flux | Mas-related G-protein coupled receptor member X1 (Homo sapiens), Q96LB2 | BAM8-22 antagonism; active compounds read low | B-score at 10 µM | 310,000 tested, 1.3% active | AID 588676, 2011;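 active = calcium-response B-score plate-corrected more than 3 library SD below zero, starting fluorescence within 5 deviations, no agonist response on first addition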;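 also: peak minus trough fluorescence over baseline after final BAM8-22 challenge near maximal dose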
Target sequence (Q96LB2 whole entry, looked up): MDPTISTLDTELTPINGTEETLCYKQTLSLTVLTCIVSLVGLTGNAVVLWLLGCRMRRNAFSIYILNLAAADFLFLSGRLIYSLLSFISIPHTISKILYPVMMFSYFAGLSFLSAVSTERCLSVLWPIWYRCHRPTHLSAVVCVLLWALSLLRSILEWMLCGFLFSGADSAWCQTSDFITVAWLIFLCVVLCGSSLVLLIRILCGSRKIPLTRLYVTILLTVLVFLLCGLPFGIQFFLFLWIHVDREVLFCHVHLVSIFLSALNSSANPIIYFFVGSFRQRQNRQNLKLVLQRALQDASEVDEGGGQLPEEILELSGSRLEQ
MrgX1 allo act – positive allosteric modulators of MrgX1, primary screen, HEK293 cells, Fluo-4 calcium flux; Mas-related G-protein coupled receptor member X1 (Homo sapiens), Q96LB2; FDSS; active compounds read high; B-score at 10 µM; 310,000 tested, 0.63% active;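 active = plate-corrected calcium response at least 3 library SD above typical, normal starting fluorescence, not activating the receptor alone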;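 also: compound read alongside a low EC10 to EC30 dose of BAM8-22 agonist; peak minus trough fluorescence over baseline measured at the second addition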
Lipid droplet – inhibitors of hepatocyte lipid droplet formation, primary screen, imaging, high-throughput imaging, BODIPY stain. AML12 mouse hepatocytes, oleate lipid droplets. inhibition, % at 6.5 µM. 240,000 tested, 0.4% active;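 active = lipid droplet intensity inhibited by at least 50%, with more than 500 cells counted; inconclusive = wells with under 300 cells, treated as cytotoxic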
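Material: mouse AML12 hepatocyte cell line, fixed after treatment; Timing: compound with oleate, overnight; Technique: high-content imaging of BODIPY-stained droplets and DAPI nuclei; Probe or stimulus: oleate, 100 µM final; Dosing: compound at 6.5 µM only.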
MrgX1 ag – agonists of human MrgX1 receptor, primary screen, HEK293 cells, Fluo-4 calcium flux | Mas-related G-protein coupled receptor member X1 (Homo sapiens), Q96LB2 | Fluo-4 calcium fluorescence, agonist mode; active compounds read high | B-score at 10 µM | 310,000 tested, 0.44% active;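 active = calcium response B-score plate-corrected fluorescence ratio at least 3 library SD, with starting fluorescence B-score inside 5 SD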
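times = overnight plating, then 30 min 37 °C plus 30 min room-temperature dye loading | assay system = stable human MrgX1 HEK293 cell line | input = fifteen thousand cells per well | signal = kinetic calcium dye fluorescence, Fluo-4 NW | dosing = compound delivered in addition one of three | read-out = B-scored fluorescence response ratio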
RGS4 pot – RGS4 potentiators or activators, primary screen, cell-based, HEK293 M3R inducible RGS4, calcium flux; B-score at 10 µM; 310,000 tested, 0.92% active; carbachol calcium flux Fluo4; active compounds read low;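 active = B-score of the integrated calcium signal more than 4 SD below the library mean, with starting fluorescence not abnormally high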;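 also: negative B-score means reduced calcium response which marks RGS4 activation or potentiation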
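Material: M3R-expressing HEK293 line, RGS4 induced by doxycycline | Schedule: Overnight RGS4 induction, 30 min dye load 37 °C, 20 min compound RT | Measured by: Fluo4 fluorescence kinetic imaging of calcium | Read-out: Integrated calcium ratio converted to B score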
RGS4 block – RGS4 inhibitors, primary screen, cell-based, HEK293 M3R inducible RGS4, calcium flux | Regulator of G-protein signaling 4 (Homo sapiens), P49798 | Fluo-4 calcium flux; active compounds read high; triggered by carbachol at its EC20 | B-score at 10 µM | 310,000 tested, 0.45% active | AID 463165, 2010;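 active = B-score, a plate-corrected calcium signal, over three deviations above library mean, with baseline fluorescence within five deviations of library mean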;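 also: RGS4 expression induced by doxycycline in cells with stable M3 receptor; B-score is computed from the integrated fluorescence ratio over baseline after carbachol; higher B-score means a larger calcium signal and so more RGS4 inhibition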
Target sequence (P49798 whole entry, looked up): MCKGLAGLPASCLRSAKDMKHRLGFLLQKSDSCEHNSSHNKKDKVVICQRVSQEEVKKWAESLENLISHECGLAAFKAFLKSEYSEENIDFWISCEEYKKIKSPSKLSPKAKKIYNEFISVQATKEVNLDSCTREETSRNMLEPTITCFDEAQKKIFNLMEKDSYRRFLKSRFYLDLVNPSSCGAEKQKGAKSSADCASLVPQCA
Lipid drop inh – hepatocyte lipid droplet accumulation inhibitors, confirmation, imaging, AML12 mouse hepatocytes, single concentration, high-content | shares compounds with Lipid droplet | BODIPY lipid droplet imaging; droplets induced with 100 µM oleic acid | inhibition, % at 5.2 µM | 870 tested, 65% active;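 active = inhibition of lipid droplet metric at least 50%, with more than 300 cells in each of four replicates; inconclusive = wells under 300 cells, flagged as toxic or low count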;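 also: plate controls were DMSO with oleic acid for no effect and 5 µM Triacsin-C for full effect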
AML12 tox img – AML12 hepatocyte cytotoxicity, counter-screen for hepatic lipid droplet formation project, imaging, DAPI nuclear morphology imaging; shares compounds with Lipid droplet; z-score at 5 µM; 870 tested, 3% active; AML12 mouse hepatocytes; active compounds read high; cells fed 100 µM oleate overnight; in the data active = z-score above about 6.3;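 also: compound exposure lasted overnight at 37 °C before fixation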
AML12 tox ATP – AML12 hepatocyte cytotoxicity, confirmation, cytotoxicity control for hepatic lipid droplet formation project, cell-based, single concentration; AML12 mouse hepatocyte viability, ATP luminescence; cells loaded with 100 µM oleic acid; shares compounds with Lipid droplet; cytotoxicity, % at 50 µM; 530 tested, under 10 active; AID 463219, 2010;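 active = cytotoxicity above 50% in each of four replicates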;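 also: compound exposure lasted overnight at 37 °C before the ATP read; 0% = DMSO-treated cells and 100% = wells with no cells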
Active calls of the source: *; i = inactive; ? = inconclusive; . = not tested or not shown.

SMILES | MrgX1 antag | MrgX1 allo act | Lipid droplet | MrgX1 ag | RGS4 pot | RGS4 block | Lipid drop inh | AML12 tox img | AML12 tox ATP
O=C(N[C@@H](c1ccccc1)[C@H](O)c1ccccc1)[C@@H]1CCCN1C(=O)OCc1ccccc1 | i | i | . | i | i | i | . | . | .
COC(C(=O)Nc1ccc(NC(=O)C(OC)c2ccccc2)cc1)c1ccccc1 (configuration not stated) | i | i | 1 | i | i | i | . | . | .
O=C(Nc1ccncc1)c1ccc2ncsc2c1 | i | i | . | i | i | i | . | . | .
c1ccc(-c2nnsc2Sc2ccccn2)cc1 | i | i | -11 | i | i | i | . | . | .
Cc1cc(-n2cnnn2)cc(C)c1S(=O)(=O)NCCOc1ccccc1 | i | i | 61* | i | i | i | -1 | -0.31 | .
CCN1CCN(c2c(/C=C3\SC(=S)N(Cc4ccco4)C3=O)c(C)c(C#N)c(=O)n2C)CC1 | i | i | 65* | i | i | i | 9 | -0.44 | .
CCc1ccc(C(C)NC(=S)NC2CCCCC2)cc1 (configuration not stated) | i | i | -16 | i | i | i | . | . | .
COc1ccc(OC)c(NC(=O)C2CCCN(S(C)(=O)=O)C2)c1 (configuration not stated) | i | i | 16 | i | i | i | . | . | .
O=C(Cn1nnc(-c2ccc([N+](=O)[O-])cc2)n1)NNC(=O)c1ccccc1 | i | i | 59* | i | i | i | 29 | 0.18 | .
Cc1ccc(-c2nnc(OCc3cccnc3)c3ccccc23)cc1 | i | i | 67* | i | i | i | 86* | 0.77 | 15
COc1ccc(CCN2C(=O)c3[nH]nc(-c4ccccc4O)c3C2c2cccc(Cl)c2)cc1 (configuration not stated) | i | i | . | i | i | i | . | . | .
CCOC(=O)c1ccc(NC(=O)CSc2nc3c(c(=O)n2CC)SC(C)C3)cc1 (configuration not stated) | i | i | 52* | i | i | i | 79* | -0.85 | 12
COc1ccc(C2(c3ccc(OC)cc3)NC(=O)N(CC(=O)Nc3ccccc3C)C2=O)cc1 | i | i | 60* | i | i | i | 104* | -0.77 | 11
CCOc1ccc(CCNC(=O)c2cc3sccc3n2CC)cc1OCC | i | i | 92* | i | i | i | 108* | -0.053 | 8
COC(=O)c1cc(-c2ccc(OC)cc2)nc2nc(SC)[nH]c(=O)c12 | i | i | 67* | i | i | i | 27 | -0.77 | .
COc1ccccc1Nc1ccc(NS(=O)(=O)c2ccc(C(C)=O)cc2)cc1 | i | i | 99* | i | i | i | 94* | 0.79 | .
COc1ccc(CCNC(=O)C(=O)NCC2OCCN2S(=O)(=O)c2cc(F)ccc2F)cc1OC (configuration not stated) | i | i | 11 | i | i | i | . | . | .
CCNC(=S)N1CCn2c(nc3ccccc32)C1 | i | i | 13 | i | i | i | . | . | .
CC1=C(C(=O)OCC2CCCO2)C(c2ccccc2Cl)NC(=O)N1 (configuration not stated) | i | i | 7 | i | i | i | . | . | .
CCOc1ccc2nc(NC(=O)CSc3nc4ccccc4c(=O)n3Cc3ccco3)sc2c1 | i | i | 57* | i | i | i | 106* | -0.69 | 14
CC(C)(C)OC(=O)N1CSC[C@H]1C(=O)NC[C@H](CC(=O)O)c1ccc(Cl)cc1 | i | i | 2 | i | i | i | . | . | .
CC(C)(C)c1ccc(-c2csc(NNC3=NCCCCC3)n2)cc1 | i | i | 60* | i | i | i | 100* | -0.65 | 12
CNCCCOc1ccc(C(C)(C)c2ccccc2)cc1 | . | . | -2 | . | i | i | . | . | .
Cc1cccc(Nc2ncnc3ccccc23)c1 | i | i | 66* | i | i | i | 53* | 13* | .
Cc1cc(N2CCOCC2)n2nc(C)c(-c3ccccc3Cl)c2n1 | i | i | 78* | i | i | i | 107* | -0.16 | 7
SMILES | MrgX1 antag | MrgX1 allo act | Lipid droplet | MrgX1 ag | RGS4 pot | RGS4 block | Lipid drop inh | AML12 tox img | AML12 tox ATP
CCC(=O)Nc1ccc(C(=O)Cn2ncc(Cl)c(Cl)c2=O)cc1 | i | i | -3 | i | i | i | . | . | .
CC(=O)c1ccc(N2CCCC2)c(F)c1 | i | i | 53* | i | i | i | 23 | -0.96 | .
Cc1[nH]n(-c2ccccc2)c(=O)c1N=Nc1ccc(C(=O)O)cc1 | i | i | 51* | i | i | i | 31 | -0.38 | .
N#Cc1ccc(COC(=O)CC(NC(N)=O)c2ccc(Cl)cc2)cc1 (configuration not stated) | i | i | 5 | i | i | i | . | . | .
O=C(CN(Cc1cccs1)C(=O)CNS(=O)(=O)c1ccccc1)NC1CCCC1 | i | i | -5 | i | i | i | . | . | .
CCOC(=O)c1ccc(S(=O)(=O)NCC(c2ccc(N(C)C)cc2)c2c[nH]c3ccccc23)cc1 (configuration not stated) | i | i | 96* | i | i | i | 108* | 0.39 | 14
COc1ccc(C(=O)OCC(=O)NC(C)CCc2ccccc2)c(OC)c1 (configuration not stated) | i | i | 75* | i | i | i | 67 | 0.65 | 7
COc1ccc(C(=O)OCn2nnc3ccccc3c2=O)cc1 | i | i | 0 | i | i | i | . | . | .
CCOc1ccccc1NC(=O)CC1Nc2cc(C)c(C)cc2NC1=O (configuration not stated) | i | i | 59* | i | i | i | 67* | 1.3 | .
